MIC80, Activity and Survival data for 6 compounds are collected here from ChEMBL document CHEMBL4024779, “Novel Terminal Bipheny-Based Diapophytoene Desaturases (CrtN) Inhibitors as Anti-MRSA/VISR/LRSA Agents with Reduced hERG Activity” (J Med Chem, 2018).

One assay concerns Nannizzia gypsea. The assay is described as follows: In vitro antifungal activity against Microsporum gypseum after 7 days by serial dilution method. The class given is functional. To be noted: 168 h.
Another assay concerns Trichophyton verrucosum. Kind of assay: In vitro antifungal activity against Trichophyton verrucosum after 7 days by serial dilution method. The assay is classed as functional. To be noted: 168 h.
The subject of a further assay is Trichophyton rubrum. The assay is described as follows: In vitro antifungal activity against Trichophyton rubrum after 7 days by serial dilution method. The following applies: 168 h. The class given is functional.
The test system of assay [1] is Trichophyton mentagrophytes. Kind of assay: In vitro antifungal activity against Trichophyton mentagrophytes after 7 days by serial dilution method. The assay is classed as functional. To be noted: 168 h.
The test system of assay [2] is Staphylococcus aureus. The assay is described as follows: In vivo anti-virulence activity against methicillin-resistant Staphylococcus aureus LRSA202 infected in BALB/c mouse model assessed as reduction in bacterial load in heart at 0.4 mg bid for 3.5 days administered intraperitoneally 6 hrs post infection by serial dilution method relative to control. The class given is functional, organism-based. Summed up: (§1)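 Mice were infected by retro-orbital injection with LRSA56 (5.0 × 10^7 CFU) or LRSA202 (7.0 × 10^7 CFU). Compound was given intraperitoneally 6 h after infection. […] Log10 CFU was counted in kidneys and hearts, with groups compared by two-tailed Mann-Whitney test.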

In assay [3] the test system is Staphylococcus aureus. The assay is described as follows: In vivo anti-virulence activity against methicillin-resistant Staphylococcus aureus Mu50 infected in BALB/c mouse model assessed as reduction in bacterial load in heart at 0.4 mg bid for 4.5 days administered intraperitoneally 6 hrs post infection by serial dilution method. The assay is classed as functional, organism-based.

Assay [4] concerns Staphylococcus aureus. The assay is described as follows: In vivo anti-virulence activity against methicillin-resistant Staphylococcus aureus LRSA202 infected in BALB/c mouse model assessed as reduction in bacterial load in kidney at 0.4 mg bid for 3.5 days administered intraperitoneally 6 hrs post infection by serial dilution method relative to control. The class given is functional, organism-based. Summed up:
as §1

Assay [5] concerns Staphylococcus aureus. The assay is described as follows: In vivo anti-virulence activity against methicillin-resistant Staphylococcus aureus LRSA56 infected in BALB/c mouse model assessed as reduction in bacterial load in kidney at 0.4 mg bid for 3.5 days administered intraperitoneally 6 hrs post infection by serial dilution method relative to control. The class given is functional, organism-based. Summed up:
as §1

The test system of assay [6] is Staphylococcus aureus. Kind of assay: In vivo anti-virulence activity against Staphylococcus aureus Mu50 infected in BALB/c mouse model assessed as reduction in bacterial load in kidney at 0.4 mg bid for 4.5 days administered […] 6 hrs post infection by serial dilution method relative to control. The assay is classed as functional, organism-based.
In assay [7] the test system is Staphylococcus aureus. The assay is described as follows: In vivo anti-virulence activity against methicillin-resistant Staphylococcus aureus LRSA56 infected in BALB/c mouse model assessed as reduction in bacterial load in heart at 0.4 mg bid for 3.5 days administered intraperitoneally 6 hrs post infection by serial dilution method relative to control. The assay is classed as functional, organism-based. Summed up: as §1

For assay [8], the target named is T1, 4,4'-diapophytoene desaturase (4,4'-diaponeurosporene-forming) (Staphylococcus aureus (strain USA300)) (UniProt Q2FDU6).
T1 sequence (whole entry): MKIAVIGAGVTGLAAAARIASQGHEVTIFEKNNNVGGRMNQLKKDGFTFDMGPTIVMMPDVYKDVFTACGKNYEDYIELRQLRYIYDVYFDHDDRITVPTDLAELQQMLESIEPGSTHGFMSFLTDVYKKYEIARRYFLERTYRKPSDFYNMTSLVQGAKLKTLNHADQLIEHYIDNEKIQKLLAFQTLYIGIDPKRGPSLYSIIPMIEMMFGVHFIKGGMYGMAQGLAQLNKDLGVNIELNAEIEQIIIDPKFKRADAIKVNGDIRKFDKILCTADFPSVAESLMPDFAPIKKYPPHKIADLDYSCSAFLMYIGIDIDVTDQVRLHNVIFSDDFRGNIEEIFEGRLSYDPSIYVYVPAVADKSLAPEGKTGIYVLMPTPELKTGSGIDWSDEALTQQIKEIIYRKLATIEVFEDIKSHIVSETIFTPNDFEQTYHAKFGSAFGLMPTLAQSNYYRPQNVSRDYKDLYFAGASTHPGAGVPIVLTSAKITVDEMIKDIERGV
The assay is described as follows: Inhibition of CrtN in methicillin-resistant Staphylococcus aureus LAC USA300 assessed as increase in H2O2-induced bacterial death by measuring survival rate preincubated for 24 hrs followed by H2O2 addition measured after 30 mins by serial dilution method (reference value: 29.0%). Summed up:
(§2)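 Bacteria pretreated with 1 µM inhibitor or mock; N-acetylcysteine-treated cells served as control. Cells then exposed to 1.5% H2O2, and percent survival determined.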

Assay [9] has as its target T2, 4,4'-diapophytoene desaturase (4,4'-diaponeurosporene-forming) (Staphylococcus aureus (strain Mu50 / ATCC 700699)) (UniProt Q99R76).
T2 sequence (whole entry): T1 sequence (whole entry)
Kind of assay: Inhibition of CrtN in methicillin-resistant Staphylococcus aureus Mu50 assessed as increase in H2O2-induced bacterial death by measuring survival rate at preincubated for 24 hrs followed by H2O2 addition measured after 30 mins by serial dilution method (reference value: 29.0%). To be noted: Staphylococcus aureus subsp. aureus Mu50. Summed up:
as §2

In assay [10] the test system is Staphylococcus aureus. Kind of assay: Chemo-sensitization activity in non-pigmented Staphylococcus aureus Newman assessed as increase in H2O2-induced bacterial death by measuring survival rate pre-incubated for 24 hrs followed by H2O2 addition measured after 30 mins by serial dilution method (reference value: 33.3%). The assay is classed as functional. Summed up:
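S. aureus Newman was pre-incubated with 1 µM compound, with N-acetylcysteine as antioxidant control, or mock-treated. Cells were then exposed to 1.5% H2O2. Percent bacterial survival was compared with the mock-treated culture.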

In assay [11] the target is T3, 4,4'-diapophytoene desaturase (4,4'-diaponeurosporene-forming) (Staphylococcus aureus (strain MW2)) (UniProt Q8NUQ6).
T3 sequence (whole entry): T1 sequence (whole entry) with R500Q
Kind of assay: Inhibition of CrtN in methicillin-resistant Staphylococcus aureus USA400 MW2 assessed as increase in H2O2-induced bacterial death by measuring survival rate preincubated for 24 hrs followed by H2O2 addition measured after 30 mins by serial dilution method (reference value: 28.7%). The following applies: Staphylococcus aureus subsp. aureus MW2. Summed up:
as §2

The subject of assay [12] is Staphylococcus aureus. Kind of assay: In vivo anti-virulence activity against methicillin-resistant Staphylococcus aureus LRSA202 infected in BALB/c mouse model assessed as reduction in bacterial load in kidney at 0.1 mg bid for 3.5 days administered intraperitoneally 6 hrs post infection by serial dilution method relative to control. The class given is functional, organism-based. Summed up:
as §1

For assay [13], the system named is Staphylococcus aureus. Kind of assay: In vivo anti-virulence activity against Staphylococcus aureus NRS271 infected in BALB/c mouse model assessed as reduction in bacterial load in kidney at 0.4 mg bid for 4.5 days administered orally 6 hrs post infection by serial dilution method relative to control. The assay is classed as functional, organism-based.
Assay [14] deals with Staphylococcus aureus. The assay is described as follows: In vivo anti-virulence activity against methicillin-resistant Staphylococcus aureus NRS271 infected in BALB/c mouse model assessed as reduction in bacterial load in heart at 0.4 mg bid for 4.5 days administered intraperitoneally 6 hrs post infection by serial dilution method. The assay is classed as functional, organism-based.

Assay [15] concerns Staphylococcus aureus. Kind of assay: In vivo anti-virulence activity against methicillin-resistant Staphylococcus aureus LRSA202 infected in BALB/c mouse model assessed as reduction in bacterial load in heart at 0.1 mg bid for 3.5 days administered intraperitoneally 6 hrs post infection by serial dilution method relative to control. The class given is functional, organism-based. Summed up: as §1

Changes are numbered by the printed parent chain. Converted amounts (≈) assume the structure as drawn. The source made the active and inactive calls. No cut-off for these calls is given here.

Take `CC(=O)N1CCN(c2ccc(OCC3COC(Cn4ccnc4)(c4ccc(Cl)cc4Cl)O3)cc2)CC1` (stereo not given) [KETOCONAZOLE]: the MIC80 in the assay with Nannizzia gypsea amounted to 2 µg/mL (≈ 3.76 µM); in the assay with Trichophyton verrucosum it was 0.0625 µg/mL (≈ 0.118 µM); in the assay on Trichophyton rubrum, 0.5 µg/mL (≈ 0.941 µM); in [1], 0.0625 µg/mL (≈ 0.118 µM).
With `OC(Cn1cncn1)(Cn1cncn1)c1ccc(F)cc1F` [FLUCONAZOLE], the MIC80 in the assay on Nannizzia gypsea stood at 8 µg/mL (≈ 26.1 µM); against Trichophyton verrucosum it was 2 µg/mL (≈ 6.53 µM); in the assay with Trichophyton rubrum it was 1 µg/mL (≈ 3.27 µM); in assay [1], 2 µg/mL (≈ 6.53 µM).
Regarding `CN[C@H](CC(C)C)C(=O)N[C@H]1C(=O)N[C@@H](CC(N)=O)C(=O)N[C@H]2C(=O)N[C@H]3C(=O)N[C@H](C(=O)N[C@H](C(=O)O)c4cc(O)cc(O)c4-c4cc3ccc4O)[C@H](O)c3ccc(c(Cl)c3)Oc3cc2cc(c3O[C@@H]2O[C@H](CO)[C@@H](O)[C@H](O)[C@H]2O[C@H]2C[C@](C)(N)[C@H](O)[C@H](C)O2)Oc2ccc(cc2Cl)[C@H]1O`, the outcome in the assay with Staphylococcus aureus [2], in the assay on Staphylococcus aureus [3], in the assay on Staphylococcus aureus [4], in the assay with Staphylococcus aureus [5], with Staphylococcus aureus [6] and in the assay with Staphylococcus aureus [7] was Active.
For the compound `CC(=O)N[C@@H](CS)C(=O)O` [ACETYLCYSTEINE], the Survival in [8] amounted to 52%; in assay [9], 53%; in the assay with Staphylococcus aureus [10], 51.3%; in assay [11] it was 54.3%.
Take `C[C@@H](c1ncncc1F)[C@](O)(Cn1cncn1)c1ccc(F)cc1F` [VORICONAZOLE]: the MIC80 against Nannizzia gypsea was 0.25 µg/mL (≈ 0.716 µM); with Trichophyton verrucosum, 0.0312 µg/mL (≈ 0.0895 µM); against Trichophyton rubrum, 0.0312 µg/mL (≈ 0.0895 µM); in assay [1], 0.0312 µg/mL (≈ 0.0895 µM).
In the case of `CC(=O)NC[C@H]1CN(c2ccc(N3CCOCC3)c(F)c2)C(=O)O1`, the outcome in the assay on Staphylococcus aureus [2], in the assay with Staphylococcus aureus [12], in the assay with Staphylococcus aureus [3], with Staphylococcus aureus [13], in the assay with Staphylococcus aureus [4] and with Staphylococcus aureus [6] was Active. Moreover, the outcome in the assay on Staphylococcus aureus [14] and in the assay on Staphylococcus aureus [15] was Active.

The MIC80 is the lowest concentration that inhibits either 80% of growth or 80% of the strains tested, depending on the study. Lower therefore signals greater potency.
